Experimental data pooled from the literature.
Compare with care: the assays were run in different laboratories.
Target: Homeodomain-interacting protein kinase 4 (HIPK4, Homo sapiens, UniProt Q8NE63)
Read-out: enzyme activity
Action: inhibitor
Residues used in one study (Q8NE63 1-616): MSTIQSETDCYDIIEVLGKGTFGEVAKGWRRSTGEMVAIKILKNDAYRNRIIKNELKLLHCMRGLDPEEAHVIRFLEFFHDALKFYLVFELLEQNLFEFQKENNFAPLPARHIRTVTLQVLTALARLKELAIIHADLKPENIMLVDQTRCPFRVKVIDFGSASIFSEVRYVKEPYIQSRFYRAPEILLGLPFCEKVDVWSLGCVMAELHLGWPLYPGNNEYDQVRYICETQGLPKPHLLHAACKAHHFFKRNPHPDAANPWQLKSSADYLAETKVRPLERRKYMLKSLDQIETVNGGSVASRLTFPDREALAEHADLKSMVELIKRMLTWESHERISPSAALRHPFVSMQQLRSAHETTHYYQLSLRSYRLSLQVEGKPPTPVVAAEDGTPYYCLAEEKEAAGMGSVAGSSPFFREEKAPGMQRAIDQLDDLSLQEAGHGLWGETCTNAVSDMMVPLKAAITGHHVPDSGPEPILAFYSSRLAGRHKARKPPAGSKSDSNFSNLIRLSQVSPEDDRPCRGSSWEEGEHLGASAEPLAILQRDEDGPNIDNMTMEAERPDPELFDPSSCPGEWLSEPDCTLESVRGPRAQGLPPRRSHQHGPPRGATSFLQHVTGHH

For CC(C)(C)c1nc2c(s1)c1nc(N)ncc1c1ccc(NS(=O)(=O)c3c(F)cccc3F)c(F)c12, the remaining activity was 82% (radiometric; 1 µM).
The remaining activity of O=C(Nc1cnn(-c2csc(C(=O)NC3COC3)c2)c1)Nc1ccccc1Cl is reported as 100% (5 µM).
CC(C)(C)c1nc(-c2cccc(NS(=O)(=O)c3c(F)cccc3F)c2F)c(-c2ccnc(N)n2)s1 has a remaining activity of 37% (radiometric; 1 µM).
O=C(O)c1ccc2c(c1)nc(NCCc1ccccc1)c1ncncc12 has a remaining activity of 29% (radiometric; 1 µM).
COc1cc(Cl)c(C(=O)N[C@@H](CN[C@H]2CC[C@@H](N)CC2)Cc2ccc(C#N)cc2)cc1-c1ccc(CN[C@H](C)c2ccc(C)cc2)o1 has a remaining activity of 90% (1 µM).
For CC(C)(O)[C@H]1CC[C@H](Nc2ccc3ncc(-c4cccc(C(F)(F)F)c4)n3n2)CC1, the remaining activity was 23.6% (1 µM).
For O=C(O)c1ccc2c(c1)nc(NCc1ccccc1)c1ncncc12, the remaining activity was 63% (radiometric; 1 µM).
Cc1ccc(C(=O)Nc2ccc(CN3CCN(C)CC3)c(C(F)(F)F)c2)cc1C#Cc1cnc2cccnn12 gave a remaining activity of 71% (23.5 nM).
For O=C(O)c1ccc2c(c1)nc(Nc1ccccc1)c1ccncc12, the remaining activity was -2% (radiometric; 1 µM).
The remaining activity of Cc1sc(C(=O)NC2COC2)cc1-n1cc(NC(=O)Nc2c(F)cccc2Cl)cn1 is reported as 98.4% (10 µM).
